# Columns and labels:
# [1] = target: T1, Tyrosine-protein kinase ITK/TSK (Homo sapiens, UniProt Q08881); assay: Inhibition of recombinant human ITK (352 to 617 residues) using myelin basic protein as substrate measured after 40 mins in presence of [gamma33P]ATP by scintillation counting analysis
# T1 sequence (Q08881 whole entry): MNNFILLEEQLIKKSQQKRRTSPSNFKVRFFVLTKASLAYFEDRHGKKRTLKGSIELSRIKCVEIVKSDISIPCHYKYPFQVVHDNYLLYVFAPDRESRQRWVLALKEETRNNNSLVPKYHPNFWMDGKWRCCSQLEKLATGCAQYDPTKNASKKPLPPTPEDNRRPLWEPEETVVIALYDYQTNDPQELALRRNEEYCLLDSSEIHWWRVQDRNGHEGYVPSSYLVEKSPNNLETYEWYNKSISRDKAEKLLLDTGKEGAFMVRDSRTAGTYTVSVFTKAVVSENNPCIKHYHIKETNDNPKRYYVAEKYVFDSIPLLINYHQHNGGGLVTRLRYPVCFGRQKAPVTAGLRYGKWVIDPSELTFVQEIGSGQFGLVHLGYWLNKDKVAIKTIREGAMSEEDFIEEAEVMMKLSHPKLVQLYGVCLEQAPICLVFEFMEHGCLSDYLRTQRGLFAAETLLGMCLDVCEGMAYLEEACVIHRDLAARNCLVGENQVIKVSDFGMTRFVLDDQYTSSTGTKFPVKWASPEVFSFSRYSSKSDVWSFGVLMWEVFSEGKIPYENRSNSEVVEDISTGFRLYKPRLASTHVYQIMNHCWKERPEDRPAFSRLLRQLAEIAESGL
# [2] = organism: Homo sapiens; assay: Selectivity ratio of IC50 for recombinant human ITK (352 to 617 residues) to IC50 for inhibition of FAM-labeled peptide binding to full-length human N-terminal GST-tagged BTK (2 to 659 residues) expressed in baculovirus infected Sf21 insect cells
# Outline: (§1)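 Ratio of kinase IC50 to BTK IC50. BTK measured by off-chip mobility shift: compound preincubated 10 min with BTK in 50 mM HEPES pH 7.5, 0.01% Brij-35, then FAM-labelled peptide and ATP added, 28 °C. Stopped with EDTA buffer; percent conversion fitted for IC50. Each panel kinase assayed in triplicate.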
# [3] = target: Epidermal growth factor receptor (Homo sapiens, UniProt P00533); assay: Inhibition of recombinant human GST-tagged EGFR cytoplasmic domain (668 to 1210 residues) expressed in baculovirus expression system using Z'-lyte-labelled tyr-4 peptide as substrate measured after 1 hr by FRET assay
# Chain of Epidermal growth factor receptor (P00533 whole entry, the tested form may be a part): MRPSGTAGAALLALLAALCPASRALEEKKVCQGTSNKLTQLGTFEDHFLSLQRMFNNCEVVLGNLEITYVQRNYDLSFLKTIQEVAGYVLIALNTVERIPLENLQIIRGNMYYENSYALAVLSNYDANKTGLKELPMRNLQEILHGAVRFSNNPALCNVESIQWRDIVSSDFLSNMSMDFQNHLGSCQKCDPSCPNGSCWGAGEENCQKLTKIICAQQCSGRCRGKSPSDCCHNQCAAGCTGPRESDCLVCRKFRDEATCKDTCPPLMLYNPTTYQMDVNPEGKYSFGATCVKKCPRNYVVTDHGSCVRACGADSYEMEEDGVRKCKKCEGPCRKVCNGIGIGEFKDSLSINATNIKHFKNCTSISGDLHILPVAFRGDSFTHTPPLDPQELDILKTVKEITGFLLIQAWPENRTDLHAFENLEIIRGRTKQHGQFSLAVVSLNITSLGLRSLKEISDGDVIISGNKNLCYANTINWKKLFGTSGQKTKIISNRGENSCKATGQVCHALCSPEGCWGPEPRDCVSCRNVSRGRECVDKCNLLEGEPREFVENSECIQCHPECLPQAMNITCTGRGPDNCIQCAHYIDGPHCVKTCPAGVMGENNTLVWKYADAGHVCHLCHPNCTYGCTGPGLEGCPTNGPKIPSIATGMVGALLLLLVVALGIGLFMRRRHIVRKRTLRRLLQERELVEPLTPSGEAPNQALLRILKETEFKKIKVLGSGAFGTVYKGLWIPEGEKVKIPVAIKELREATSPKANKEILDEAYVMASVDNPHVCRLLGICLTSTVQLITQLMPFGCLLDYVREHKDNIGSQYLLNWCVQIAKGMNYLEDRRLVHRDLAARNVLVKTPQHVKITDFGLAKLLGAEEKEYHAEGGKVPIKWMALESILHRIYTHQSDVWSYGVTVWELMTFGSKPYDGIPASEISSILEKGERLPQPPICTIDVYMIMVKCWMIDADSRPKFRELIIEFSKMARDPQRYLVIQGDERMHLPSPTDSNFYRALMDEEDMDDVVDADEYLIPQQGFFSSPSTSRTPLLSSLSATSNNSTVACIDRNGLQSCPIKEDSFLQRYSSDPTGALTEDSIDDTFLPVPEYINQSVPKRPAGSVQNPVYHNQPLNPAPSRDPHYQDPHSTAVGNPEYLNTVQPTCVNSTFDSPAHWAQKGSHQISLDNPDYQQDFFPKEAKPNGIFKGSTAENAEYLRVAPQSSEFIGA
# Outline: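 Z'-LYTE kinase assay. Compounds tested as 3-fold serial dilutions in aqueous solution containing 4% DMSO. Fluorescence read at 400 nm excitation and 445/520 nm emission. IC50 is the mean of ≥3 assays in triplicate.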
# [4] = Stability in Sprague-Dawley rat plasma assessed as parent compound remaining at 1 uM measured after 2 hrs by LC-MS/MS analysis; type: ADME, cell-free; details: read-out: Stability
# Outline: (§2)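 Compound at 1 µM initial concentration incubated 2 h at 37 °C in plasma. Quenched with 10 volumes of methanol containing internal standard, then centrifuged. Supernatant diluted with an equal volume of water and analysed by LC-MS/MS. Read-out is % parent remaining. Mean of three separate assays run in triplicate.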
# [5] = target: Tyrosine-protein kinase BTK (Homo sapiens, UniProt Q06187, C481S); assay: biochemical
# Chain of Tyrosine-protein kinase BTK (Q06187 whole entry C481S, the tested form may be a part): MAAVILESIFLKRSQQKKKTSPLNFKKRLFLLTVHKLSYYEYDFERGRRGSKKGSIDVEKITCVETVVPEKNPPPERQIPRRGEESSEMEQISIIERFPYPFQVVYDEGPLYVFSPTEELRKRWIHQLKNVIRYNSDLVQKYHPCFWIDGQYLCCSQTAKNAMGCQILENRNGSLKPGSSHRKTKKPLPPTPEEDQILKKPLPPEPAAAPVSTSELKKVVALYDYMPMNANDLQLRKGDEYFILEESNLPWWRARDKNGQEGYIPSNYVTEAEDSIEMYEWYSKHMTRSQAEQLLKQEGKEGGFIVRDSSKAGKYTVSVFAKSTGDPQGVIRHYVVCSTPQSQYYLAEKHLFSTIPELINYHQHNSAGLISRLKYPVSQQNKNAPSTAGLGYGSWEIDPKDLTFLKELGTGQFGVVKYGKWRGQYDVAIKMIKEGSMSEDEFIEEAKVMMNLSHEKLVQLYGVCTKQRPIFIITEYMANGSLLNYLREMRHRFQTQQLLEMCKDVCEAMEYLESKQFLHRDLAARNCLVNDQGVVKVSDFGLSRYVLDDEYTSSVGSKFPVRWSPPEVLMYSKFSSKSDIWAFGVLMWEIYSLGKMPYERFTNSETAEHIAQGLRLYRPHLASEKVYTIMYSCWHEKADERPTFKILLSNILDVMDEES
# [6] = organism: Homo sapiens; assay: Selectivity ratio of IC50 for human full-length recombinant YES to IC50 for inhibition of FAM-labeled peptide binding to full-length human N-terminal GST-tagged BTK (2 to 659 residues) expressed in baculovirus infected Sf21 insect cells; outline: as §1
# [7] = Inhibition of recombinant mouse full-length BLK V421E mutant using poly(Glu, Tyr) 4:1 as substrate measured after 40 mins in presence of [gamma33P]ATP by scintillation counting analysis
# Outline: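 Radiometric assay with BLK in 50 mM Tris pH 7.5, 0.1 mM EGTA, 0.1 mM Na3VO4, 0.1% mercaptoethanol, 0.1 mg/mL poly(Glu,Tyr) 4:1, 10 mM Mg acetate and [γ-33P]-ATP. Started with Mg/ATP at room temperature; 40 min. Stopped with 0.5% phosphoric acid, filtermat-spotted, washed, scintillation counted. Mean of ≥3 assays in triplicate.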
# [8] = Clearance in Sprague-Dawley rat at 2 mg/kg, iv by LC-MS/MS analysis; type: ADME, organism-based; details: in vivo
# Outline: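 Male Sprague-Dawley rats (187-205 g, n=6 per route). IV group: 2 mg/kg by tail vein in 10% DMSO/90% PEG400, fed animals. Oral group: 5 mg/kg as a 0.5% methylcellulose suspension, fasted animals. Jugular cannula blood taken pre-dose and from 0.033 h (iv only) to 24 h. Plasma stored at -20 °C and analysed by LC-MS/MS.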
# [9] = Toxicity in complete freund's adjuvant-induced DBA/1 mouse arthritis model assessed as effect on appetite at 10 mg/kg, po qd administered starting from 29 day post-CFA challenge and measured on day 29, 33, 36, 40 and 43; type: organism-based; details: in vivo, 696 h
# Outline: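 CIA in male DBA/1 mice: intradermal bovine type II collagen in CFA on day 0, collagen II in IFA boost on day 20. Randomized on day 29 and given oral doses once daily (n=6 per group) alongside vehicle and naive groups. Body weights recorded over the study days.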
# [10] = Stability in human plasma assessed as parent compound remaining at 1 uM measured after 2 hrs by LC-MS/MS analysis; type: ADME, cell-free; details: read-out: Stability; outline: as §2
# [11] = target: Proto-oncogene tyrosine-protein kinase Src (Homo sapiens, UniProt P12931); assay: Inhibition of recombinant full-length human SRC using KVEKIGEGTYGVVYK as substrate measured after 40 mins in presence of [gamma33P]ATP by scintillation counting analysis
# Chain of Proto-oncogene tyrosine-protein kinase Src (P12931 2-536 limits assumed): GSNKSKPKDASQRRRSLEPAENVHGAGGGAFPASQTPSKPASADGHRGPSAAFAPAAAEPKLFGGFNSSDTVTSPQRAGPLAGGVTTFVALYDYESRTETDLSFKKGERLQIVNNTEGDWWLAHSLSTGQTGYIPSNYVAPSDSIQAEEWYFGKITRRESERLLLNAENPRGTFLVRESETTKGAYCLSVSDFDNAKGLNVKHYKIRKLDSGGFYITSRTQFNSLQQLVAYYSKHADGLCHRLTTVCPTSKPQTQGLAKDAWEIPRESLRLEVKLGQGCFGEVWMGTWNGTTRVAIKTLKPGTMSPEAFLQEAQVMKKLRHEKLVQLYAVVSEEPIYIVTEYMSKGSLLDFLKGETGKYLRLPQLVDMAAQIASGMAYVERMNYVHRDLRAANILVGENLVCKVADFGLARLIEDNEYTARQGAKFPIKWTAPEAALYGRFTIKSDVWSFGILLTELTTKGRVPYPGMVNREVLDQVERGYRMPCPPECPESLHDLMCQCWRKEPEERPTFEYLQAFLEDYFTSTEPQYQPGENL
# Outline: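 Started with Mg/ATP at room temperature; 40 min incubation. Stopped with 0.5% phosphoric acid, filtermat-spotted, washed, scintillation counted. Mean of ≥3 assays in triplicate.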
# [12] = organism: Homo sapiens; assay: Selectivity ratio of IC50 for recombinant human N-terminal GST-fused TEC catalytic domain (359 to 631 residues) expressed in baculovirus expression system to IC50 for inhibition of FAM-labeled peptide binding to full-length human N-terminal GST-tagged BTK (2 to 659 residues) expressed in baculovirus infected Sf21 insect cells; outline: as §1
# [13] = organism: Homo sapiens; assay: Selectivity ratio of IC50 for recombinant full-length human SRC to IC50 for inhibition of FAM-labeled peptide binding to full-length human N-terminal GST-tagged BTK (2 to 659 residues) expressed in baculovirus infected Sf21 insect cells; outline: as §1
# [14] = Stability in mouse plasma assessed as parent compound remaining at 1 uM measured after 2 hrs by LC-MS/MS analysis; type: ADME, cell-free; details: read-out: Stability; outline: as §2
# [15] = organism: Homo sapiens; assay: Selectivity ratio of IC50 for recombinant mouse full-length BLK V421E mutant to IC50 for inhibition of FAM-labeled peptide binding to full-length human N-terminal GST-tagged BTK (2 to 659 residues) expressed in baculovirus infected Sf21 insect cells
# Outline: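 Ratio is BLK IC50 divided by BTK IC50. BLK: radiometric, 50 mM Tris pH 7.5, 0.1 mM EGTA, 0.1 mM Na3VO4, 0.1% mercaptoethanol, 0.1 mg/mL poly(Glu,Tyr) 4:1, 10 mM Mg acetate, [γ-33P]ATP, 40 min room temperature, phosphoric acid stop, filter-bound scintillation counting. BTK: off-chip mobility shift with FAM-peptide. Triplicates, ≥3 assays.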
smiles,measurement,setting,value
COc1cc2cn[nH]c2cc1-c1ccc(F)c2c(N)c(C(N)=O)cnc12,IC50,[1],0.307 µM
same,Ratio IC50,[2],58
same,IC50,[3],> 2 µM
same,"remaining at 2 h, 1 µM",[4],96%
same,IC50,[5],0.039 µM
same,Ratio IC50,[6],> 1000
same,IC50,[7],0.15 µM
same,clearance,[8],1.25 L/h/kg
same,Activity,[9],Non-Toxic
same,"remaining at 2 h, 1 µM",[10],93%
same,IC50,[11],0.903 µM
same,Ratio IC50,[12],43
same,Ratio IC50,[13],170
same,"remaining at 2 h, 1 µM",[14],98%
same,Ratio IC50,[15],28

# — ChEMBL document CHEMBL4334447, “Discovery of 4-Aminoquinoline-3-carboxamide Derivatives as Potent Reversible Bruton's Tyrosine Kinase Inhibitors for the Treatment of Rheumatoid Arthritis” (J Med Chem, 2019)
